Source: ChEMBL document CHEMBL4680079, “Discovery of a Quinoline-4-carboxamide Derivative with a Novel Mechanism of Action, Multistage Antimalarial Activity, and Potent in Vivo Efficacy” (J Med Chem, 2016)
Activity calls are given as the source filed them. No cut-off for these calls is given here.

How the values were obtained:
Plasmodium berghei [1] = experiment: Antiplasmodial activity against Plasmodium berghei ookinete form assessed as growth inhibition incubated for 22 hrs by GFP-based fluorescence microscopic analysis; assay type: functional, organism-based
[2] = Volume of distribution at steady state in NMRI mouse at 1 mg/kg, iv administered as bolus dose by UPLC-MS/MS analysis; assay type: ADME, organism-based; details: in vivo
Plasmodium falciparum [3] = experiment: Antiplasmodial activity against drug resistant Plasmodium falciparum V1/S by [3H]hypoxanthine incorporation assay; assay type: functional, organism-based
Summary of the method: (§1)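 Strains (K1, W2, 7G8, TM90C2A, D6, V1/S resistant; NF54 sensitive) cultured by the Trager and Jensen method; EC50 determined in vitro from [3H]hypoxanthine incorporation.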

Plasmodium berghei [4] = experiment: Antiplasmodial activity against Plasmodium berghei ANKA infected in NMRI mouse assessed as survival days at 30 mg/kg, po QD for 4 days; assay type: functional; details: time 4 day
Plasmodium berghei [5] = experiment: Antiplasmodial activity against Plasmodium berghei ANKA infected in NMRI mouse assessed as cure rate at 30 mg/kg, po QD for 4 days; assay type: functional, organism-based; details: time 4.0 day
Summary of the method: (§2)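 Female NMRI mice (n=3 per group, randomized, not blinded) infected with GFP-transfected P. berghei ANKA. Oral dosing once daily for 4 days in 10% DMSO/40% PEG400/50% water or HPMC suspension vehicle. Parasitaemia measured by flow cytometry on blood collected 96 h after infection. Mice watched for toxicity over 4 h post-dose each day.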

[6] = Half-life in Sprague-Dawley rat at 1 mg/kg, iv administered as bolus dose by UPLC-MS/MS analysis; assay type: ADME, organism-based; details: in vivo, 1 mg/kg
Summary of the method: (§3)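 Male Sprague Dawley rats (n=3/route) received an iv bolus solution at 1 mg free base/kg (5 mL/kg; 5% DMSO in saline). Blood sampled from 5 min to 30 or 48 h post-dose, mixed with two volumes water, frozen, then analysed by UPLC-MS/MS. Parameters derived from the blood concentration-time curve.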

Plasmodium falciparum [7] = experiment: Antiplasmodial activity against drug resistant Plasmodium falciparum TM90C2A by [3H]hypoxanthine incorporation assay; assay type: functional, organism-based; summary of the method: as §1
[8] = Intrinsic clearance in human liver microsomes at 0.5 uM in presence of NADPH incubated upto 30 mins by UPLC-MS/MS analysis; assay type: ADME, Microsome; details: 0.5 h
Summary of the method: (§4)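 Compound at 0.5 μM incubated with female CD1 mouse, male Sprague-Dawley rat or pooled human liver microsomes (0.5 mg/mL, 50 mM potassium phosphate, pH 7.4). Reaction started with excess NADPH. Samples taken at 0-30 min, quenched in acetonitrile, analysed by UPLC-MS/MS. Verapamil used as control, single time course.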

Plasmodium berghei [9] = experiment: Antiplasmodial activity against Plasmodium berghei ANKA infected in NMRI mouse assessed as cure rate at 10 mg/kg, po QD for 4 days; assay type: functional, organism-based; details: time 4.0 day; summary of the method: as §2
[10] = AUC in Sprague-Dawley rat at 5 mg/kg, po administered via gavage by UPLC-MS/MS analysis; assay type: ADME, organism-based; parameters: dose 5 mg/kg; details: in vivo
Summary of the method: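 Male Sprague Dawley rats (n=3) gavaged with a solution at 5 mg free base/kg (10 mL/kg; 0.5% w/v HPMC, 0.4% v/v Tween 80, 0.5% v/v benzyl alcohol). Blood sampled at 5, 15, 30 min and 1, 2, 4, 6, 8, 24, 30, 48 h, diluted with two volumes water, analysed by UPLC-MS/MS.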

Plasmodium falciparum [11] = experiment: Antiplasmodial activity against drug resistant Plasmodium falciparum 7G8 by [3H]hypoxanthine incorporation assay; assay type: functional, organism-based; summary of the method: as §1
[12] = Permeability of the compound at 10 uM incubated for 5 hrs by UPLC-MS/MS analysis based PAMPA method; assay type: ADME; details: read-out: permeability
Summary of the method: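 PAMPA run on a lipid-oil-lipid tri-layer filter at pH 7.4. Compound at 10 μM in PBS (DMSO ≤5%) in donor wells, PBS in acceptor wells, kept 5 h at room temperature. Both compartments quantified by UPLC-MS/MS. Data accepted only when recovery exceeded 70%.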

Plasmodium falciparum [13] = experiment: Antiplasmodial activity against drug resistant Plasmodium falciparum […] [3H]hypoxanthine incorporation assay; assay type: functional, organism-based; summary of the method: as §1
[14] = target: Voltage-gated inwardly rectifying potassium channel KCNH2 (Homo sapiens, UniProt Q12809); experiment: Inhibition of human ERG by IonWorks patch-clamp electrophysiology method
Voltage-gated inwardly rectifying potassium channel KCNH2, sequence (Q12809 whole entry): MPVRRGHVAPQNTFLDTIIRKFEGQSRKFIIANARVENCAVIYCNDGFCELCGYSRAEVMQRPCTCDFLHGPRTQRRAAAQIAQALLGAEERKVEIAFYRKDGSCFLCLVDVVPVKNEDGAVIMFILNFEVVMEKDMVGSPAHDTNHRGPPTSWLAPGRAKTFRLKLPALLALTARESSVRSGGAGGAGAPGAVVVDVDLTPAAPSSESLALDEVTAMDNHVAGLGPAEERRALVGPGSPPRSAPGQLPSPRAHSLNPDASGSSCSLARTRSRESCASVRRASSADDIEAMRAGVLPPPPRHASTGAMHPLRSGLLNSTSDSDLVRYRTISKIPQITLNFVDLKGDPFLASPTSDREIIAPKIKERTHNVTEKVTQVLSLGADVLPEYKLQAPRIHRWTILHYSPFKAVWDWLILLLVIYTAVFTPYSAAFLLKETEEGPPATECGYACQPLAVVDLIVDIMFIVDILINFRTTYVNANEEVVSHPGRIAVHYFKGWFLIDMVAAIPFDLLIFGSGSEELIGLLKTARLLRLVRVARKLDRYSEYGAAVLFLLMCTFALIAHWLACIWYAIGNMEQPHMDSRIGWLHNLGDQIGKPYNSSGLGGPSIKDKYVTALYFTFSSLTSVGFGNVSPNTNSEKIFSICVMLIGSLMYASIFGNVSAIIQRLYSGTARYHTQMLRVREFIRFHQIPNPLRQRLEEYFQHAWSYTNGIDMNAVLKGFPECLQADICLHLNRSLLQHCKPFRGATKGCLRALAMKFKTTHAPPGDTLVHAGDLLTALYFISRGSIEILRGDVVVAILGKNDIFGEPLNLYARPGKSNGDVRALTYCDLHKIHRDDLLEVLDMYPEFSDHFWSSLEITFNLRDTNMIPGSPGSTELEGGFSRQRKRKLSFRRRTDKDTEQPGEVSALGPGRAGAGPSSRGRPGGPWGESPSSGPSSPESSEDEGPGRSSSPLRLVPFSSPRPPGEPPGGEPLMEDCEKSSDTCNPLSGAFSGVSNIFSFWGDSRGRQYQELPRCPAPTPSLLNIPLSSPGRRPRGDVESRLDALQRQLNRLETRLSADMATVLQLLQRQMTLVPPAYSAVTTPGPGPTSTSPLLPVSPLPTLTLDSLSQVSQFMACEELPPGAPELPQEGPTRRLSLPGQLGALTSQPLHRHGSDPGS
Summary of the method: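 hERG K⁺ channel inhibition measured by IonWorks patch-clamp electrophysiology. Eight-point concentration-response curves made from 3-fold serial dilutions down from the maximum final assay concentration. Each curve generated on 2 occasions.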

Plasmodium berghei [15] = experiment: Antiplasmodial activity against Plasmodium berghei ANKA infected in NMRI mouse assessed as survival days at 1 mg/kg, po QD for 4 days; assay type: functional; details: time 4 day
Plasmodium berghei [16] = experiment: Antiplasmodial activity against Plasmodium berghei ANKA infected in NMRI mouse assessed as survival days at 3 mg/kg, po QD for 4 days; assay type: functional; details: time 4 day
Plasmodium falciparum [17] = experiment: Antiplasmodial activity against drug resistant Plasmodium falciparum D6 by [3H]hypoxanthine incorporation assay; assay type: functional, organism-based; summary of the method: as §1
Plasmodium berghei [18] = experiment: Antiplasmodial activity against Plasmodium berghei ANKA infected in NMRI mouse assessed as survival days at 10 mg/kg, po QD for 4 days; assay type: functional; details: time 4 day
[19] = Clearance in Sprague-Dawley rat blood at 1 mg/kg, iv administered as bolus dose by UPLC-MS/MS analysis; assay type: ADME, organism-based; summary of the method: as §3
MRC5 = experiment: Antiproliferative activity against human MRC5 cells assessed as reduction in cell viability after 68 hrs by resazurin dye based fluorescence assay; details: MRC5, 68 h
Summary of the method: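 MRC-5 fibroblasts plated overnight as monolayers, exposed to compound pre-diluted in MEM for 68 h. Resazurin then added (final 50 μM) for 3 h, fluorescence read at ex 528/em 590 nm. Signal converted to % inhibition against high- and no-inhibition controls. Plates accepted at Z' > 0.5.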

Plasmodium berghei [20] = experiment: Antiplasmodial activity against Plasmodium berghei ANKA infected in NMRI mouse assessed as reduction in parasitemia at 10 mg/kg, po QD for 4 days; assay type: functional; parameters: scale not given: the % may be the effect or the level left; details: time 4 day; summary of the method: as §2
Plasmodium berghei [21] = experiment: Antiplasmodial activity against GFP-transfected Plasmodium berghei ANKA infected in NMRI mouse assessed as reduction in parasitemia by measuring effective dose administered once daily oral dose for 4 days; assay type: functional; details: 96 h, time 4 day; summary of the method: as §2
Plasmodium falciparum [22] = experiment: Antiplasmodial activity against late stage (IV/V) Plasmodium falciparum NF54 gametocytes transfected with GFP-LUC assessed as growth inhibition incubated for 72 hrs by mitotracker Red-CMXROS dye based fluorescence microscopic analysis; assay type: functional, organism-based; details: NF54, 72 h
Summary of the method: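 NF54 pfs16-LUC-GFP stage IV–V gametocytes (10% parasitaemia, 0.1% haematocrit) exposed to compound in 0.4% DMSO, three concentrations per log, for 72 h at 37°C under 5% CO2/5% O2/90% N2. MitoTracker Red CM-H2Xros then added for 16 h and viable gametocytes counted by imaging.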

Plasmodium berghei [23] = experiment: Antiplasmodial activity against Plasmodium berghei ANKA infected in NMRI mouse assessed as reduction in parasitemia at 1 mg/kg, po QD for 4 days; assay type: functional; parameters: scale not given: the % may be the effect or the level left; details: time 4 day; summary of the method: as §2
[24] = Intrinsic clearance in Sprague-Dawley rat liver microsomes at 0.5 uM in presence of NADPH incubated upto 30 mins by UPLC-MS/MS analysis; assay type: ADME, Microsome; details: 0.5 h; summary of the method: as §4
[25] = AUC in NMRI mouse at 3 mg/kg, po administered as gavage by UPLC-MS/MS analysis; assay type: ADME, organism-based; parameters: dose 3 mg/kg; details: in vivo
[26] = Blood clearance in NMRI mouse at 1 mg/kg, iv administered as bolus dose by UPLC-MS/MS analysis; assay type: ADME, organism-based
[27] = Volume of distribution at steady state in Sprague-Dawley rat at 1 mg/kg, iv administered as bolus dose by UPLC-MS/MS analysis; assay type: ADME, organism-based; details: in vivo, 1 mg/kg; summary of the method: as §3

O=C(NCCN1CCCC1)c1cc(-c2ccc(CN3CCOCC3)cc2)nc2ccc(F)cc12 [CABAMIQUINE]
EC50 (Plasmodium berghei [1]): 5 nM | Vdss [2]: 15 L/kg | EC50 (Plasmodium falciparum [3]): 0.7 nM | Survival (Plasmodium berghei [4]): >30 days | Activity (Plasmodium berghei [5]): Active | t1/2 [6]: 10 h | EC50 (Plasmodium falciparum [7]): 0.4 nM | CLH [8]: <= 1.1 ml/min/g | Activity (Plasmodium berghei [9]): Active | AUC [10]: 3340 ng·h/mL | EC50 (Plasmodium falciparum [11]): 0.4 nM | Papp at 5 h, 10 µM [12]: 7.3 ×10⁻⁶ cm/s | EC50 (Plasmodium falciparum [13]): 0.3 nM | IC50 [14]: 16000 nM | Survival (Plasmodium berghei [15]): 14 days | Survival (Plasmodium berghei [16]): 25 days | EC50 (Plasmodium falciparum [17]): 0.4 nM | Survival (Plasmodium berghei [18]): >30 days | clearance [19]: 18 mL/min/kg | EC50 (MRC5): 24000 nM | Activity (Plasmodium berghei [20]): 99.9% | ED90 (Plasmodium berghei [21]): 0.1 mg/kg | EC50 (Plasmodium falciparum [22]): 24 nM | Activity (Plasmodium berghei [23]): 99.9% | CLH [24]: <= 0.8 ml/min/g | AUC [25]: 2990 ng·h/mL | clearance [26]: 12 mL/min/kg | Vdss [27]: 15 L/kg
